Experimental data pooled from the literature.
Each line is one published result; the experiments were not run side by side. pIC50: −log10 of the molar value.
Mode: inhibitor
rep methyltransferase: Replicase polyprotein 1ab, methyltransferase (rep, Severe acute respiratory syndrome coronavirus 2, UniProt P0DTD1)
rep main protease: Replicase polyprotein 1ab, main protease (rep, Severe acute respiratory syndrome coronavirus 2, UniProt P0DTD1)
rep papain-like protease: Replicase polyprotein 1ab, papain-like protease (rep, Severe acute respiratory syndrome coronavirus 2, UniProt P0DTD1)

Structure (SMILES)	target	observed	technique	pH	pIC50
O=c1oc2c(O)c(O)cc3c(=O)oc4c(O)c(O)cc1c4c23	rep methyltransferase	enzyme activity			4.64
O=C(NC[C@@H]1c2ccccc2CCN1C(=O)/C=C/c1cn[nH]c1)c1cncc2ccc(F)cc12	rep main protease	enzyme activity			4.73
C=C(c1ccc(C(=O)O)cc1)c1cc2c(cc1C)C(C)(C)CCC2(C)C	rep main protease	enzyme activity in cells			4.70
CC(=O)N[C@@H](CS)C(=O)O	rep main protease	enzyme activity			< 3.35
CC[C@]12C=CCN3CC[C@@]4(c5cc([C@@]6(C(=O)OC)C[C@@H]7C[C@@H](C(C)(F)F)C[N@](CCc8c6[nH]c6ccccc86)C7)c(OC)cc5N(C)[C@H]4[C@@](O)(C(=O)OC)[C@@H]1OC(C)=O)[C@@H]32	rep main protease	enzyme activity			< 4.70
Cc1ccc(-c2nc(N3CCOCC3)s[n+]2-c2ccccc2)cc1	rep main protease	enzyme activity			6.45
O=C(NCCCNc1nc(Nc2cccc(NC(=O)N3CCCC3)c2)ncc1I)c1cccs1	rep main protease	enzyme activity			5.06
COC(=O)c1c(NC(=O)c2cc3ccccc3o2)sc(C)c1C	rep methyltransferase	enzyme activity			4.64
CC(=O)O/N=C1/C(=O)N(Cc2cc(Cl)ccc2Cl)c2ccc(Cl)cc21	rep main protease	enzyme activity			4.75
COc1cc(C[C@@H](C)[C@@H](C)Cc2ccc(O)c(OC)c2)ccc1O	rep papain-like protease	enzyme activity	FRET		5.37
O=C(O)c1nnn(-c2nccs2)c1-c1ccc2c(c1)OCO2	rep methyltransferase	enzyme activity			4.25
COc1cc(C[C@@H](C)[C@@H](C)Cc2cc(O)c(OC)c(OC)c2)cc(O)c1OC	rep papain-like protease	enzyme activity	FRET		5.28
CC(C)C[C@H](NC(=O)[C@@H](NC(=O)OCc1ccccc1)C(C)(C)C)C(=O)N(C)N(C#N)CCC(N)=O	rep main protease	enzyme activity			6.11
CC(C)c1cccc(NC(=O)C2CC(=O)Nc3ccccc32)c1 (stereo not drawn)	rep main protease	enzyme activity			5.43
CCOc1nc2cccc(C(=O)O)c2n1Cc1ccc(-c2ccccc2-c2nnn[nH]2)cc1	rep main protease	enzyme activity			< 3.62
COc1ccc(O)c(C=NN2C(=O)c3ccccc3NC2c2cc(OC)ccc2O)c1 (stereo not drawn)	rep main protease	enzyme activity in cells			5.19
Nc1ccc(C(=O)N2CC3(CCC3)C[C@H]2CNC(=O)c2cncc3ccccc23)cc1O	rep main protease	enzyme activity			4.53
S=C=NCc1ccccc1	rep main protease	enzyme activity			< 4.70

Structure (SMILES)	target	observed	technique	pH	pIC50
CC(C)c1nc(CN(C)C(=O)N[C@@H](CCN2CCOCC2)C(=O)N[C@H](CC[C@H](Cc2ccccc2)NC(=O)OCc2cncs2)Cc2ccccc2)cs1	rep main protease	enzyme activity in cells			< 4.70
Sc1ncnc2nc[nH]c12	rep papain-like protease	enzyme activity	FRET	pH 7.5	< 4.22
CCOc1ccc(Nc2nc(-c3c(C)nc4ccccn34)cs2)cc1	rep main protease	enzyme activity			5.30
COC(=O)C1=C(C)NC(C)=C(C(=O)OCCN2CCN(C(c3ccccc3)c3ccccc3)CC2)C1c1cccc([N+](=O)[O-])c1 (stereo not drawn)	rep main protease	enzyme activity in cells			< 5.00
Cc1cccc(C)c1OCC(=O)N[C@@H](Cc1ccccc1)[C@@H](O)C[C@H](Cc1ccccc1)NC(=O)[C@H](C(C)C)N1CCCNC1=O	rep main protease	enzyme activity			3.69
Cc1cccc(C)c1OCC(=O)N[C@@H](Cc1ccccc1)[C@@H](O)C[C@H](Cc1ccccc1)NC(=O)[C@H](C(C)C)N1CCCNC1=O	rep main protease	enzyme activity	luciferase		< 3.62
COC(=O)C1=C(C(=O)OC)C(c2ccc(Cl)cc2)c2sc(=O)[nH]c2S1 (stereo not drawn)	rep methyltransferase	enzyme activity			4.13
CN(C(=O)[C@H](Cc1ccccc1)NC(=O)[C@@H](NC(=O)OCc1ccccc1)C(C)(C)C)N(C#N)CCC(N)=O	rep main protease	enzyme activity			6.63
O=C1c2ccccc2NC(c2cc(Cl)ccc2O)N1N=Cc1cc(Cl)ccc1O (stereo not drawn)	rep main protease	enzyme activity in cells			5.00
COC(=O)N[C@H](C(=O)N[C@@H](Cc1ccccc1)[C@@H](O)CN(Cc1ccc(-c2ccccn2)cc1)NC(=O)[C@@H](NC(=O)OC)C(C)(C)C)C(C)(C)C	rep main protease	enzyme activity	luciferase		< 3.62
Oc1c(Cl)cc(Cl)c(Cl)c1Cc1c(O)c(Cl)cc(Cl)c1Cl	rep methyltransferase	enzyme activity			5.06
c1cnc(SCc2cccnc2)nc1	rep main protease	enzyme activity			6.82
CC(Cc1ccc(O)c(O)c1)C(C)Cc1ccc(O)c(O)c1 (stereo not drawn)	rep methyltransferase	enzyme activity			4.99
CCc1ccc(/C=C/C(=O)Nc2ccc(C(C)=O)cc2)o1	rep main protease	enzyme activity			5.30
CNC(=O)c1c(NC(=O)c2sc(=S)n(-c3ccc(C)cc3)c2N)sc2c1CCCC2	rep methyltransferase	enzyme activity			4.45
CN1Cc2ccccc2[C@@H]2c3cccc4[nH]cc(c34)C[C@H]21	rep main protease	enzyme activity			< 4.70
CC1(C)CC(=O)c2c(oc3c(Cl)cc(NS(=O)(=O)c4ccc5ccccc5c4)cc23)C1	rep methyltransferase	enzyme activity			4.06
CC(C)[C@H](NC(=O)[C@H](CCCNC(=N)N)NC(=O)N[C@@H](Cc1ccccc1)C(=O)O)C(=O)N[C@H](C=O)CCCNC(=N)N	rep main protease	enzyme activity	FRET		4.31
